This is a sample that favours compounds with a hit; in the whole collection about 3.4% have one here.
PHOSPHO1 block – inhibitors of human PHOSPHO1 phosphatase; Q8TCT1; recombinant PHOSPHO1, absorbance phosphatase assay; inhibition, % at 13.3 µM; 290,000 compounds, 1.1% hits; in the data active = inhibition above about 60%
Runt-CBFb FRET – inhibitors of human RUNX1 Runt domain binding to CBFb; Q01196+Q13951; Cerulean-Runt/Venus-CBFb FRET ratio 530/480, 1 h; inhibition, % at 20 µM; 220,000 compounds, 0.46% hits; AID 1496;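 active = inhibition over about 50% at 20 µM in the single-dose screen, limit read from the data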
Target sequence (Q01196 whole entry, looked up, the tested form may be a part): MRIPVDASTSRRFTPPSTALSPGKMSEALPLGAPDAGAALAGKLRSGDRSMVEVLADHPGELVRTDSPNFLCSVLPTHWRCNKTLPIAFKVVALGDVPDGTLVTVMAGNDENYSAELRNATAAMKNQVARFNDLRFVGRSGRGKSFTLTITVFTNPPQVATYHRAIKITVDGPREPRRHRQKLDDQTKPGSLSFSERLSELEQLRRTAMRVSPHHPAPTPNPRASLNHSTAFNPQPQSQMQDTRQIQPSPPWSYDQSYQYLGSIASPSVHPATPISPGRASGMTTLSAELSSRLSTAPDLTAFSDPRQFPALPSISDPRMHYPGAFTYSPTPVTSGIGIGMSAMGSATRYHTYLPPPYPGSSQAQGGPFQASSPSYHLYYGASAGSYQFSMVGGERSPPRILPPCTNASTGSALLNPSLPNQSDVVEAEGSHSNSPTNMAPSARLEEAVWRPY
Target sequence (Q13951 whole entry, looked up, the tested form may be a part): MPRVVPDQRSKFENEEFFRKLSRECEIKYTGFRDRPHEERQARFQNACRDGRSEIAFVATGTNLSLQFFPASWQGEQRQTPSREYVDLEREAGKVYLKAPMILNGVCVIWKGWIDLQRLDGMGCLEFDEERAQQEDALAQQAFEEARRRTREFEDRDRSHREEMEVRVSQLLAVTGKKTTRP
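Buffer or medium: Tris pH 7.5 buffer with BSA. Assay system: Cerulean-labeled Runt domain protein. Amount: each fluorescent fusion protein 100 nM. Read-out basis: loss of energy transfer signal. Incubation: 1 h compound exposure, room temperature. Probe or stimulus: Venus-CBFb binding partner, 100 nM. Detection: FRET, excitation 422 nm, emission at 530 and 480 nm.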
Wee1 degr inh – inhibitors of human Wee1 degradation; P30291; HeLa Luc-Wee1K328M stability, luciferase luminescence; 100% = proteasome inhibitor MG132 effect; reporter increase, % at 5 µM; 220,000 compounds, 1.2% hits; AID 1321;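 active = activation above the mean of all tested compounds plus 3 SD, set per screening run, cut at about 8.8% in these data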;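 note: cells exposed to compound for 20 h before luminescence read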
HMGR II inh – blocks class II HMG-CoA reductase of Enterococcus faecalis. AID 1066. inhibition, % at 10 µM. 190,000 compounds, 0.41% hits. purified E. faecalis HMGR, NADPH absorbance 340 nm kinetic;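 active = inhibition above a set limit, the median over all tested compounds plus 3 SD, cut at about 9.5% in these data; inconclusive = no clear call, values can overlap the other calls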;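 note: enzyme runs in reverse so mevalonate oxidation gives rising NADPH absorbance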
RanGTP-Impb inh – disruptors of Ran-importin-beta complex formation – biochemical, FRET, CFP-Ran, YFP-importin-beta, homogeneous, primary screen. cell-free CFP-Ran/YFP-importin-beta FRET ratio. inhibition, % (concentration not given with the values). 300,000 compounds, 1.1% hits. AID 2216;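 active = more than half of the replicate wells show a fall in the fluorescence ratio signal beyond about 16%, limit read from the data, passing the limit was not always enough; inconclusive = exactly half of the replicate wells pass the set limit; inactive = fewer than half of replicates pass the limit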
Runt-SMMHC FRET – Runt domain-CBFb-SMMHC interaction inhibition; AID 1434; Cerulean-Runt/Venus-CBFb-SMMHC FRET ratio 530/480, 1 h; inhibition, % at 20 µM; 220,000 compounds, 0.74% hits; Q01196+Q13951;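 active = mean inhibition across duplicate retests at 20 µM reaching about 50%, limit read from the data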;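 note: inhibitors lower the FRET ratio by blocking Runt binding to CBFb-SMMHC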
A number is an active result; - = inactive; ? = inconclusive; . = no result shown.

SMILES	PHOSPHO1 block	Runt-CBFb FRET	Wee1 degr inh	HMGR II inh	RanGTP-Impb inh	Runt-SMMHC FRET
CCOc1ccccc1OCc1nn2c(COc3ccccc3)nnc2s1	-	-	-	-	-	-
Clc1ccc2nc(N3CCNCC3)nc(-c3ccccc3)c2c1	-	-	-	-	-	89
Cc1cc(N/N=C/c2ccc(O)cc2O)c2ccccc2n1	-	.	.	.	-	.
O=C1OC(N2CCN(C(=O)c3ccco3)CC2)c2ccccc21 (stereo unspecified)	-	-	-	-	-	-
O=C(Nc1cccc(C(F)(F)F)c1)c1cccc(NS(=O)(=O)c2ccc(Br)c(C(=O)O)c2)c1	-	-	-	10	-	-
CC(=O)OC1CCC(OC(C)=O)c2c1n([O-])c(C)c(C)[n+]2=O (stereo unspecified)	-	-	10.5	-	-	-
CCOc1ccc(C2=Cc3cc(OC)c(OC)cc3C(=C(Cl)Cl)O2)cc1	67	-	-	-	.	-
Cc1cccc(NC(=O)CSc2nc(N)c(NC(=O)c3cccs3)c(=O)[nH]2)c1	-	-	9.3	-	-	-
COc1cc2ccccc2cc1C(=O)N/N=C/c1ccc2c(c1)OCO2	61	.	.	.	-	.
Cc1ccc(/C=C2\Oc3c(ccc(O)c3CN3CCN(CCO)CC3)C2=O)cc1	-	-	-	-	35	90
CCCCn1nc(C(=O)Oc2ccc3c(C)cc(=O)oc3c2)c2ccccc2c1=O	-	-	-	-	-	57.8
COc1c(Cl)cnn(-c2ccccc2)c1=O	-	-	-	-	-	-
O=[N+]([O-])c1ccc(S(=O)(=O)c2cccc(C(F)(F)F)c2)nc1	.	.	.	.	-	.
COC(=O)C1=CN(Cc2ccc(C)cc2)C=C(C(=O)OC)C1c1cc(OC)c(OC)c(OC)c1	-	.	.	.	-	.
CCO/N=C(/C)c1c(O)cc(C(C)(C)C)n(-c2ccccc2)c1=O	-	-	-	-	-	-
CC(NC(=O)c1sc2cc([N+](=O)[O-])ccc2c1Cl)C(C)(C)C (stereo unspecified)	-	-	9.0	-	-	-
COc1cccc(OC)c1NC(=O)Cn1nc(C)c2ccccc2c1=O	-	.	.	.	-	.
O=C(CSc1nnc(C2CC2)n1Cc1ccccc1)c1cc2ccccc2o1	97.1	-	-	-	?	-
Cc1ccc(-c2c(C#N)c(N)n3c(nc4ccccc43)c2C#N)cc1	-	58	-	-	-	118
COc1ccc(C2C(C(=O)c3cccs3)=C(O)C(=O)N2c2nncs2)cc1 (stereo unspecified)	71	-	-	-	-	103
CCOC(=O)/C=C1/N(C)c2ccccc2C1(C)C	-	-	-	.	-	-
O=c1[nH]c(C(Cl)Cl)nc2sc3c(c12)CCN(Cc1ccccc1)C3	-	53.7	-	-	37.0	.
CC(C)(C)c1cc(CCC(=O)NCC2CCCO2)cc(C(C)(C)C)c1O (stereo unspecified)	-	.	.	.	-	.
COCCNC(=O)CN1CCC(NC(=O)c2ccco2)CC1	-	-	-	-	-	-
Cc1ccc(C(=O)COC(=O)c2ccc(O)cc2)cc1	-	-	10	-	-	-
SMILES	PHOSPHO1 block	Runt-CBFb FRET	Wee1 degr inh	HMGR II inh	RanGTP-Impb inh	Runt-SMMHC FRET
COc1ccc(Oc2c(C)oc3c(CN4CCOCC4)c(O)ccc3c2=O)cc1	60	-	-	-	-	-
CC(=O)c1cccc(NC(=O)Cn2nc(-c3ccccc3Cl)ccc2=O)c1	-	-	11	-	-	-
C/C(=N\NC(=O)c1n[nH]c2c1CCC2)c1ccco1	-	-	9.3	.	?	-
Cc1ccc(C(=O)Nc2c3c(nn2C(C)(C)C)CS(=O)(=O)C3)cc1C	-	98	-	-	-	-
COc1ccc(-c2cc(-c3ccco3)[nH]c(=O)c2C#N)cc1	-	-	-	.	-	86
O=C1NC(=S)S/C1=C\c1ccc(SCc2ccco2)o1	80	-	-	13	.	-
CCOCC(=O)Nc1ccc2c(c1)N(S(=O)(=O)c1cccs1)CCC2	.	.	.	.	-	.
O=C(NCc1ccc(Cl)cc1)c1ncn[nH]1	72.9	-	-	-	-	-
CCn1ccc(C(=O)NCCCN2CCCC2=O)n1	65	.	.	.	-	.
O=C(Cn1nc(C(F)F)cc1C(F)F)NNC(=S)Nc1ccc([N+](=O)[O-])cc1	-	-	-	-	?	-
O=C1NC2=C(C(=O)CCC2)C(c2ccc(OC(F)F)cc2)N1 (stereo unspecified)	-	.	.	.	-	.
Cc1ccc(N2C(=O)C3C4C=CC(CC4)C3C2=O)cc1[N+](=O)[O-] (stereo unspecified)	-	.	.	.	-	.

Screening results from PubChem.
